Compounds with a hit are over-represented: about 1.8% of the library has one in this group of screens.
ZTA counter: ZTA (EBV) inhibition in EBNA-1 counter-screen; P03206; ZTA-DNA binding, fluorescence polarization; inhibition, % at 11 µM; 0.15% of 320,000 active; in the data active = inhibition above about 33%
proCasp3 act: activates human procaspase-3; 0.11% of 330,000 active; AID 463141; P42574; activation, % at 8.5 µM; recombinant procaspase-3 D3A, Ac-DEVD-pNA absorbance 405 nm;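 active = activation above the mean of all tested compounds plus 3 SD, cut at about 21% in these data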;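 note: 0% = DMSO alone and 100% = DMSO wells spiked with extra 5 µM PC-3 D3A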
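Assay system: Autoprocessing-dead procaspase-3 D3A mutant enzyme; also added: Ac-DEVD-pNA; doses: one concentration, 8.5 µM nominal, 0.8% DMSO; times: 1 h compound preincubation, 2 h substrate hydrolysis at 25 °C; technique: 405 nm absorbance of p-nitroaniline, reads at 0 and 120 min; measure: % activation between DMSO and enzyme-spiked controls; repeats: single replicate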
Apaf-1 inh: blocks human Apaf-1 apoptosome activity; inhibition, % at 20 µM; 0.71% of 330,000 active; reconstituted apoptosome caspase-3 activity, DEVD-Rh110 fluorescence; O14727; active = inhibition of at least 40% at 20 µM;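 note: plate controls were DMSO wells for no effect and DEVD-CHO caspase inhibitor wells for full effect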
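Material: cell-free apoptosome with Apaf-1, procaspase-3 and caspase-9; Buffer or medium: Hepes pH 7.5 with detergent and BSA; Reagent: cytochrome c trigger plus (Z-DEVD)2-Rh110 caspase-3 substrate; Times: compound with Apaf-1, dATP, procaspase-3 30 min, then 50 min reaction, room temperature; Technique: Rh110 fluorescence intensity.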
proCasp7 act: activates human procaspase-7, counter-screen for procaspase-3 activators; P55210; recombinant procaspase-7, Ac-DEVD-pNA absorbance 405 nm; D23A/D198A/D206A triple mutant, cannot self-cleave; scale: DMSO 0, 5 µM enzyme 100; activation, % at 8.5 µM; 0.093% of 330,000 active; AID 463210;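 active = percent activation above the screen-wide mean plus 3 SD, cut at about 25% in these data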
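System: Uncleavable procaspase-7 mutant enzyme; Amount: 2 µM procaspase-7 mutant as dispensed; Schedule: 1 h compound preincubation, 2 h substrate cleavage, 25 °C; Measured by: 405 nm absorbance of p-nitroaniline; Evaluation: percent activation from buffer-corrected 0–120 min absorbance change; Control set: low DMSO alone, high DMSO plus 5 µM PC-7.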
EBNA-1 inhibitor: blocks EBNA-1 binding to DNA | EBNA-1 DNA binding, fluorescence polarization | inhibition, % at 14.8 µM | 0.34% of 300,000 active | AID 1950; in the data active = inhibition above about 28%
GSTO1 counter: counter-screen for RBBP9 inhibitors: inhibitors of human GSTO1; AID 1974; P78417; recombinant GSTO1, activity-based probe fluorescence polarization; inhibition, % at 5.96 µM; 1.1% of 300,000 active;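 active = inhibition above the campaign mean inhibition plus 3 SD, cut at about 35% in these data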;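 note: 0% = GSTO1-1 with DMSO and 100% = wells lacking GSTO1-1 enzyme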
GSTO1 inh conf: GSTO1 (human) inhibition, confirmation; 54% of 2,400 active; inhibition, % at 5.96 µM; AID 2176; recombinant GSTO1, probe fluorescence polarization; shares compounds with GSTO1 counter;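 active = inhibition above the primary screen's cutoff, its mean inhibition plus 3 SD, cut at about 35% in these data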;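 note: loss of polarization as inhibitors block binding of rhodamine sulfonate ester activity probe; 0% = GSTO1 with DMSO and 100% = wells lacking GSTO1 enzyme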
GSTO1 recomb ABPP: GSTO1 (human) inhibition by gel ABPP | recombinant GSTO1, gel ABPP SE-Rh probe fluorescence | inhibition, % at 1 µM | 30% of 130 active | shares compounds with GSTO1 counter | AID 463110;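 active = inhibition of the enzyme GSTO1 above about 75%, limit read from the data; inactive = inhibition below that limit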
Zta DNA confirm: confirmation of Epstein-Barr virus ZTA DNA binding inhibitors. shares compounds with ZTA counter. Zta-ZRE DNA binding, fluorescence polarization. inhibition, % at 11.1 µM. 30% of 320 active. AID 2361;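 active = mean inhibition across triplicate runs above the hit threshold derived for the original primary screen, cut at about 33% in these data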;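 note: 0% = Zta with DMSO and 100% = wells lacking Zta protein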
EBNA-1 counter: counter-screen for ZTA inhibitors: EBNA-1 DNA binding inhibition; fluorescence polarization; AID 2362; inhibition, % at 14.8 µM; shares compounds with ZTA counter; 320 tested, under 10 active
Apaf-1 inh conf: Apaf-1 inhibition, single-dose confirmed; shares compounds with Apaf-1 inh; reconstituted apoptosome, caspase-3 DEVD-Rh110 fluorescence; inhibition, % at 20 µM; 25% of 1,800 active; AID 504614;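 active = mean inhibition of at least 40% at 20 µM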;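 note: plate controls were DMSO wells for no effect and DEVD-CHO caspase inhibitor control wells for full effect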
Rh110 interf inh: Rh110 signal interference in Apaf-1 inhibitor counter-screen; Rh110 fluorescence interference, quenched caspase reaction; 1,800 tested, under 10 active; AID 504615; activation (fluorescence interference), % at 20 µM; shares compounds with Apaf-1 inh;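 active = signal rise of 40% or more at 20 µM, treated as a fluorescence artifact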
Apaf1 inh interf: Apaf-1 inhibitor counter-screen fluorescence artifact; fluorescence interference counterscreen, Apaf-1 assay format; shares compounds with Apaf-1 inh; IC50, µM; 460 tested, under 10 active
Active calls of the source: *; x = no result given; + = active, no number. Unless noted, the rule behind the calls is not given here.

SMILES | ZTA counter | proCasp3 act | Apaf-1 inh | proCasp7 act | EBNA-1 inhibitor | GSTO1 counter | GSTO1 inh conf | Apaf-1 inh conf | Rh110 interf inh | others
CC(=O)c1cccc(-c2ccc3c(=O)[nH]c(Nc4ccccc4)cc3c2)c1 | -3 | -3 | 96* | -10 | 11 | 49* | 12 | 88* | 8
O=[N+]([O-])c1ccccc1-c1ccc(/C=N/n2cnnc2)o1 | 3 | -5 | -2 | 0 | 5 | 12 | x | x | x
O=C(NCc1ccc(Cl)cc1)C(=O)NCC1OCCN1S(=O)(=O)c1cc(F)ccc1F (configuration not stated) | 1 | -4 | 6 | 3 | 9 | -7 | x | x | x
Nc1ccc2c(c1)C(=O)N(c1cccc3ccccc13)C2=O | -9 | 5 | 17 | -1 | 5 | 4 | x | x | x
Nc1ccc2nn(-c3cccc4ccccc34)nc2c1 | -16 | 5 | 96* | 5 | -13 | 61* | 7 | 75* | 12 | Apaf1 inh interf=>100
CC1=NN(c2cccc(C(=O)O)c2)C(=O)/C1=C\C=C\c1ccco1 | 70* | -17 | 6 | -8 | 13 | 55* | 28 | x | x | Zta DNA confirm=67*;EBNA-1 counter=5
Cc1ccc2c(c1)c(=O)c1c3n2CCN(C(=O)CCl)C3CC1 (configuration not stated) | 10 | -8 | 64* | -2 | 2 | 66* | 80* | 18 | -7 | GSTO1 recomb ABPP=63
COc1ccc(-c2csc(N3C(=O)C4C5c6ccccc6C(c6ccccc65)[C@@H]4C3=O)n2)cc1 (some centres not stated) | 0 | 1 | 7 | -4 | 9 | -2 | x | x | x
COc1cccc2c1C(=O)c1c(O)c3c(c(O)c1C2=O)C[C@](O)(C(C)=O)C[C@H]3O[C@@H]1C[C@@H](N)[C@@H](O)[C@@H](C)O1 | 44* | 0 | 21 | -3 | -4 | 48* | 40* | x | x | Zta DNA confirm=75*;EBNA-1 counter=-5
CCc1ccc(CNc2ccc(O)cc2)cc1 | 27 | -9 | 96* | -9 | 4 | 86* | 4 | 41* | -1 | Apaf1 inh interf=>100
Cc1cc(C)c(S(=O)(=O)Cc2ccccc2)c(OC(C)C)n1 | -3 | -8 | 10 | -3 | -2 | -2 | x | x | x
N#Cc1ccccc1NC(=O)COC(=O)c1c[nH]c2ccccc12 | x | x | -5 | x | x | x | x | x | x
COc1ccc(S(=O)(=O)Nc2cccc3ccc(O)cc23)cc1 | -4 | 12 | -3 | 13 | -9 | 0 | x | x | x
Cn1c2ccccc2c(=O)n2c(=O)c3ccccc3cc12 | 43* | -2 | 98* | -15 | -2 | 78* | 12 | x | x | Zta DNA confirm=33*;EBNA-1 counter=-7
CCOc1ccc2noc3c2c1C(=O)c1ccccc1-3 | 2 | -5 | 76* | -8 | -10 | 40* | 13 | 56* | -20
O=C(O)/C=C\c1cc2c(cc1[N+](=O)[O-])OCO2 | -6 | -6 | 5 | -8 | 0 | 18 | x | x | x
CCCC(=Nc1ccc(N)cc1)C1=C(O)C(C(=O)OC)C(C)(C)CC1=O (configuration not stated) | -9 | -12 | 67* | -9 | -13 | 88* | 8 | -1 | -6
Cc1oc2c(c1C(=O)O)C(=O)c1ccccc1C2=O | -9 | 1 | 79* | 8 | 0 | 61* | 62* | 69* | -1 | Apaf1 inh interf=>100
COCCNC(=O)c1c(N)n(CCC2=CCCCC2)c2nc3ccccc3nc12 | -11 | 3 | 63* | -10 | -6 | 42* | 4 | 34 | 15
CC(C)(C)OC(=O)NCc1ccc(CNC(=O)c2nc[nH]c2C(=O)N2CCN(c3ccccc3)CC2)cc1 | 16 | -2 | 17 | -2 | x | x | x | x | x
COc1ccc(NC(=S)Nc2ccc3nsnc3c2)cc1 | 38* | -8 | 97* | -20 | 20 | 86* | 80* | 97* | 16 | Zta DNA confirm=5;EBNA-1 counter=-2;Apaf1 inh interf=>100
CC(=O)c1ccc(OCC(=O)OCC(=O)N(CC(C)C)c2c(N)n(Cc3ccccc3)c(=O)[nH]c2=O)cc1 | x | x | -6 | x | x | x | x | x | x
O=C1c2ccccc2-c2onc3ccc(NCc4ccco4)c1c23 | 83* | -23 | 69* | -24 | 18 | 100* | 53* | 30 | -50 | Zta DNA confirm=46*;EBNA-1 counter=15
CN(C)c1ncc(C2=C(Cl)C(=O)C(N3CCCC3)=C(Cl)C2=O)s1 | 11 | -14 | 83* | -3 | 1 | 88* | 81* | 42* | 3 | Apaf1 inh interf=>100
Cc1c2ccccc2nc2c(F)c(NCCO)c(F)c(F)c12 | 0 | 3 | 54* | 0 | 1 | 62* | 13 | 22 | 0
SMILES | ZTA counter | proCasp3 act | Apaf-1 inh | proCasp7 act | EBNA-1 inhibitor | GSTO1 counter | GSTO1 inh conf | Apaf-1 inh conf | Rh110 interf inh | others
COc1ccc(CCn2c(N)c(C(=O)NCc3ccco3)c3nc4ccccc4nc32)cc1 | 6 | -14 | 40 | 4 | 0 | 4 | x | x | x
CN(C)C(=O)c1ccc(NC(=O)c2cccnc2)cc1 | -7 | 2 | 7 | 2 | -5 | 6 | x | x | x
CC1=NN(c2ccc(C)cc2C)C(=O)C1C(c1ccccc1O)C1C(=O)N(c2ccc(C)cc2C)N=C1C (configuration not stated) | -10 | -9 | 97* | -14 | -9 | 56* | 10 | 23 | -2
Cc1csc(C(C)NC(=O)c2ccc(OC3CCN(CCc4ccccc4)CC3)cc2)n1 (configuration not stated) | 16 | 7 | 6 | 8 | 6 | -1 | x | x | x
O=C(CNS(=O)(=O)c1cccs1)NCCc1ccc(Cl)cc1 | -8 | 5 | 5 | 2 | 2 | -14 | x | x | x
Cc1cc(C)c(S(=O)(=O)/N=C2\C=C(Nc3ccc(C(=O)O)cc3)C(=O)c3ccccc32)c(C)c1 | 5 | -7 | 89* | -13 | -13 | 85* | 89* | 92* | 18 | Apaf1 inh interf=>100
N/C(=N\OC(=O)c1cnn(-c2ccccc2)c1C(F)(F)F)c1cc(C(F)(F)F)cc(C(F)(F)F)c1 | -8 | -2 | -23 | -8 | -1 | 7 | x | x | x
COc1ccc(Nc2ccc3c(c2)=NC2(CCCCC2)[N+]=3[O-])cc1 | -5 | -5 | 80* | -4 | -1 | 54* | 31 | 70* | 12 | Apaf1 inh interf=>100
O=C(O)c1cc(S(=O)(=O)N2CCCCC2)ccc1N1CCOCC1 | x | 8 | -2 | 10 | x | x | x | x | x
